Screening data deposited in PubChem BioAssay by Sanford-Burnham Center for Chemical Genomics.
SENP8 block-1 = SENP8 (human) protease inhibition; Q96LD8; recombinant SENP8, Nedd8 substrate fluorescence; inhibition, % at 20 µM; 0.64% of 360,000 active; in the data active = inhibition mostly above about 40%, no sharp cut-off; inactive = mostly below about 27%
Apaf1 inhib = human Apaf-1 inhibition. O14727. reconstituted apoptosome caspase-3 activity, DEVD-Rh110 fluorescence. inhibition, % at 20 µM. 0.71% of 330,000 active. AID 489030; active = inhibition of at least 40% at 20 µM;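 note: plate controls were DMSO wells for no effect and DEVD-CHO caspase inhibitor wells for full effect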
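Material: reconstituted apoptosome with Apaf-1, cytochrome c, caspase-9, procaspase-3, dATP; medium: pH 7.5 Hepes buffer with CHAPS, BSA, DTT; also added: cytochrome c and DEVD-Rh110 substrate; timing: 30 min plus 50 min, RT; signal: Rh110 fluorescence intensity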
UBC13 inh = inhibitors of human UBC13 polyubiquitin chain formation | P61088 | TR-FRET | inhibition, % at 20 µM | 0.47% of 330,000 active | AID 485273; in the data active = inhibition above about 45%, passing the limit was not always enough
SENP8 block-2 = inhibitors of human SENP8 protease; Q96LD8; purified SENP8, Z-RLRGG-aminoluciferin cleavage, luminescence; inhibition, % at 10 µM; 1.2% of 330,000 active; AID 2540; in the data active = inhibition above about 50%
SENP7 inh = SENP7 protease inhibition; Q9BQF6; recombinant SENP7, Z-RLRGG-aminoluciferin luminescence, 40 min; inhibition, % at 5 µM; 1.5% of 330,000 active; AID 434973;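 active = inhibition above about 50% at the single test dose, limit read from the data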;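 note: plate controls were DMSO with enzyme for no effect and no enzyme buffer wells for full effect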
SENP6 block = blocks the human protease SENP6; Recombinant SENP6 catalytic domain, aminoluciferin luminescence; inhibition, % at 10 µM; 1.8% of 330,000 active; AID 2599;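 active = inhibition above about 50% at the single tested dose, limit read from the data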;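 note: plate controls were DMSO wells with enzyme for no effect and DMSO wells lacking enzyme for full effect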
SENP8 confirm = confirmation of human SENP8 protease inhibitors; inhibition, % at 12.5 µM; 40% of 6,200 active; shares compounds with SENP7 inh; Recombinant SENP8, Z-RLRGG-aminoluciferin luminescence, 60 min;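 active = mean inhibition across replicates above about 50%, limit read from the data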
SENP6 conf = confirmation of human SENP6 protease inhibitors. shares compounds with SENP7 inh. recombinant SENP6, Z-RLRGG-aminoluciferin luminescence. inhibition, % at 12.5 µM. 58% of 6,200 active. AID 488915
SENP7 conf = human SENP7 inhibition, confirmed | shares compounds with SENP7 inh | recombinant SENP7, Z-RLRGG-aminoluciferin luminescence, 40 min | inhibition, % at 12.5 µM | 69% of 6,200 active | AID 488917
Casp3 SENP sel = caspase-3 inhibition (SENP selectivity assay); shares compounds with SENP7 inh; purified caspase-3, Z-DEVD-aminoluciferin luminescence, 60 min; inhibition, % at 12.5 µM; 60% of 6,200 active;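 active = mean inhibition above about 50%, limit read from the data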;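 note: plate controls were enzyme with DMSO for no effect and wells without caspase-3 for full effect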
Luc interf = luminescence interference (SENP counter-screen). shares compounds with SENP7 inh. Pre-incubated SENP8/Z-RLRGG-aminoluciferin, luciferase luminescence interference. inhibition, % at 12.5 µM. 39% of 6,200 active. AID 488919;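 active = mean inhibition above about 50% when retested at one dose, limit read from the data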;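 note: plate controls were DMSO wells with completed reaction for no effect and substrate without enzyme for full effect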
Starred values were filed as active, the others as inactive. The list is not random: actives were taken first. Their share in the collection is about 3%.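 Rule for the calls, unless noted: active = mean inhibition above about 50% in the one-dose retest (limit read from the data); inactive = the rest.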

CC(C)c1ccc(N(C(=O)CNC(=O)c2ccco2)C(C(=O)NC2CCCC2)c2cccnc2)cc1 (centres undefined) was read as SENP8 block-1 16, Apaf1 inhib 5, UBC13 inh -1, SENP8 block-2 -3, SENP7 inh -7 and SENP6 block 2.
O=C(O)c1ccnc(SCC(=O)c2ccccc2)c1 was read as SENP8 block-1 0, Apaf1 inhib 2, UBC13 inh 8, SENP8 block-2 10, SENP7 inh 26, SENP6 block 61*, SENP8 confirm 0, SENP6 conf -3, SENP7 conf 26, Casp3 SENP sel 48 and Luc interf 23.
Screening COC(=O)[C@H](CO)N1C(=O)[C@@H]2[C@H](C1=O)C1C=C[C@H]2C1 returned SENP8 block-1 5.
Screening Cc1cc(=O)n2[nH]c(N)c(N=Nc3ccccc3)c2n1 returned SENP8 block-1 16.
`COc1ccc(-c2nn3c(=O)c(C)nnc3s2)cc1` gave SENP8 block-1 -194, Apaf1 inhib 3, UBC13 inh 4, SENP8 block-2 0, SENP7 inh -3 and SENP6 block 1.
`CCCCOc1ccc(/C=C2/Sc3ccccc3C2=O)cc1` gave SENP8 block-1 -245, Apaf1 inhib 4, UBC13 inh -28, SENP8 block-2 76*, SENP7 inh 71*, SENP6 block 44, SENP8 confirm 3, SENP6 conf 18, SENP7 conf 15, Casp3 SENP sel 12 and Luc interf 8.
Screening COc1ccc(C(=O)Nc2sc3c(c2C#N)CCN(C(C)=O)C3)cc1 returned SENP8 block-1 -362, Apaf1 inhib 23, UBC13 inh -24, SENP8 block-2 4, SENP7 inh 6, SENP6 block 79*, SENP8 confirm -21, SENP6 conf -16, SENP7 conf -5, Casp3 SENP sel -7 and Luc interf -4.
CCc1ccc(N2CSC3=C(C#N)C(c4cccs4)CC(=O)N3C2)cc1 (centres undefined) was read as SENP8 block-1 0, Apaf1 inhib 20, UBC13 inh -24, SENP8 block-2 12, SENP7 inh 8 and SENP6 block 38.
For COc1cccc(NC(=O)c2ccc3nsnc3c2)c1 the results were SENP8 block-1 -13, Apaf1 inhib -1, UBC13 inh -6, SENP8 block-2 43, SENP7 inh 60*, SENP6 block 63*, SENP8 confirm 58*, SENP6 conf 56*, SENP7 conf 85*, Casp3 SENP sel 80* and Luc interf 71*.
CCCCN(C(=O)c1ccc(-c2ccc([N+](=O)[O-])cc2)o1)c1c(N)n(CC(C)C)c(=O)[nH]c1=O was read as SENP8 block-1 0, Apaf1 inhib -3, UBC13 inh -24, SENP8 block-2 -7, SENP7 inh -4 and SENP6 block -7.
`CCOc1ccc(/C=C/C(=O)c2ccccc2)cc1` gave SENP8 block-1 -5, Apaf1 inhib 8, UBC13 inh 6, SENP8 block-2 70*, SENP7 inh 83*, SENP6 block 76*, SENP8 confirm -24, SENP6 conf 83*, SENP7 conf 88*, Casp3 SENP sel 33 and Luc interf 80*.
For CC(=O)Nc1ccc(N=Nc2c(C)[nH]n(C(N)=S)c2=O)cc1 the results were SENP8 block-1 8, Apaf1 inhib -1, UBC13 inh -100, SENP8 block-2 70*, SENP7 inh 67*, SENP6 block 53*, SENP8 confirm 64*, SENP6 conf 66*, SENP7 conf 93*, Casp3 SENP sel 92* and Luc interf 39.
For O=C(COC(=O)C1=COCCO1)NC(=O)c1ccc(OC(F)F)cc1 the results were SENP8 block-1 20, Apaf1 inhib 1, UBC13 inh 6, SENP8 block-2 1, SENP7 inh -2 and SENP6 block -29.
`NC(=O)C1CCN(C2=C(NS(=O)(=O)c3ccccc3)C(=O)c3ccccc3C2=O)CC1` gave SENP8 block-1 36, Apaf1 inhib 21, UBC13 inh -88, SENP8 block-2 14, SENP7 inh 16 and SENP6 block 3.
Screening NS(=O)(=O)c1cccc(NC(=O)COC(=O)CCCc2c[nH]c3ccccc23)c1 returned SENP8 block-1 -39, Apaf1 inhib -7, UBC13 inh 16, SENP8 block-2 -3, SENP7 inh -5 and SENP6 block -17.
Screening Nn1c(SCc2ccccc2)nc2c(cnn2-c2ccccc2)c1=O returned SENP8 block-1 9, Apaf1 inhib -3, UBC13 inh 9, SENP8 block-2 22, SENP7 inh 43, SENP6 block 62*, SENP8 confirm 23, SENP6 conf 14, SENP7 conf 64*, Casp3 SENP sel 32 and Luc interf 17.
Screening CCCc1cc(C(=O)NNC(=S)Nc2cccc(C)c2)cs1 returned SENP8 block-1 10, Apaf1 inhib 26, UBC13 inh -10, SENP8 block-2 80*, SENP7 inh 94*, SENP6 block 79*, SENP8 confirm 33, SENP6 conf 26, SENP7 conf 8, Casp3 SENP sel 4 and Luc interf 21.
`CC(C)(C)c1ccc(/C=N/Nc2ccc(C(=O)O)cc2)cc1` gave SENP8 block-1 -100, Apaf1 inhib 3, UBC13 inh -8, SENP8 block-2 96*, SENP7 inh 99*, SENP6 block 100*, SENP8 confirm 100*, SENP6 conf 101*, SENP7 conf 104*, Casp3 SENP sel 94* and Luc interf 99*.
CS(=O)(=O)O/N=C1\CCCCC1c1ccc([N+](=O)[O-])cc1[N+](=O)[O-] (centres undefined) was read as SENP8 block-1 19, Apaf1 inhib 4, UBC13 inh -8, SENP8 block-2 7, SENP7 inh 5 and SENP6 block -18.
`Clc1cc(Cl)c2nc(N3CCCCC3)sc2c1` gave SENP8 block-1 16, Apaf1 inhib 14, UBC13 inh -8, SENP8 block-2 27, SENP7 inh 47, SENP6 block 67*, SENP8 confirm 18, SENP6 conf 9, SENP7 conf 25, Casp3 SENP sel 17 and Luc interf 11.
Screening CCN1CCN(Cc2ccc(NC(=O)c3ccc(C)c(NC(=O)c4ccno4)c3)cc2C(F)(F)F)CC1 returned SENP8 block-1 8, Apaf1 inhib 24, UBC13 inh 8, SENP8 block-2 -12, SENP7 inh 15 and SENP6 block -5.
